Series [1] has as its target T1, Hexokinase-4 (Homo sapiens) (UniProt P35557).
T1 sequence (whole entry): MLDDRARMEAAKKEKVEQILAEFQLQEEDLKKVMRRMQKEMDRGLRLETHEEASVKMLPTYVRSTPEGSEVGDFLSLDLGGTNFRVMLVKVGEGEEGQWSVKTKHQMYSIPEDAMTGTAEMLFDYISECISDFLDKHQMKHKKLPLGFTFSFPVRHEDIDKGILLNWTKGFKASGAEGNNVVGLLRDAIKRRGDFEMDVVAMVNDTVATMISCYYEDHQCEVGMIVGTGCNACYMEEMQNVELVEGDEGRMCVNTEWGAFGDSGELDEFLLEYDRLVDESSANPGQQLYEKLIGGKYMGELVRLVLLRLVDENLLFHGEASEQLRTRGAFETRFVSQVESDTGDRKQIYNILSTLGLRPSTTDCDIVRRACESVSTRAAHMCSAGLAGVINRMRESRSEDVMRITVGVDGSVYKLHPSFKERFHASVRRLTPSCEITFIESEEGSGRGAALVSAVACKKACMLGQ
The series is described as follows: Activation of human recombinant glucokinase assessed as concentration required for 1.5 fold increase in enzymatic activity. The method in brief: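 Human recombinant GK; activator at fixed concentrations from ∼0.010 to 30 μM, each in duplicate, with glucose held at 5 mM. SC1.5 is the activator concentration giving a 1.5-fold rise in enzymatic activity over untreated GK. Assay CV was about 15%.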

Series [2] deals with Rattus norvegicus. Put plainly: Antidiabetic activity in Wistar rat assessed as reduction of glucose level at 30 to 300 mg/kg, po qd for 5 days measured in day 3. The series is classed as functional, organism-based. The method in brief: (§1)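 Five-day rat study with daily oral dosing. Blood glucose was measured on day 3. Hepatic lipidosis was assessed at study end by Oil Red O staining of liver.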

The test system of series [3] is Rattus norvegicus. Put plainly: Hepatic toxicity in Wistar rat assessed as lipidosis at 30 to 300 mg/kg, po qd for 5 days by Oil Red O staining. The class given is organism-based. Further details: dose 30-300 mg/kg, route oral. To be noted: in vivo, 120 h. The method in brief: as §1

This is an account of results in ChEMBL document CHEMBL2163188, “Discovery of piragliatin--first glucokinase activator studied in type 2 diabetic patients” (J Med Chem, 2012).

Calls of active or inactive are those of the source. The calls are words filed in the database; no cut-off is given here.

For `CS(=O)(=O)c1ccc(C(CC2CCCC2)C(=O)NC(N)=S)cc1` (racemic), the Activity in series [1] is 45 µM; in the series with Rattus norvegicus [3] it was “Toxic”. Besides, the result in the series with Rattus norvegicus [2] was inactive.
